What all share (assay type): cell-based
The target in assay [1] is T1, Nucleotide-binding oligomerization domain-containing protein 2 (Homo sapiens, UniProt Q9HC29). The experiment in a line: Antagonist activity at human NOD2 expressed in HEK-Blue cells assessed as inhibition of MDP-stimulated cell activation at 5 uM preincubated for 3 hrs followed by MDP addition measured after 20 hrs by SEAP reporter gene assay. (In a reporter assay the amount or activity of a reporter protein is the signal.)

The target in assay [2] is T2, Nucleotide-binding oligomerization domain-containing protein 1 (Homo sapiens) (UniProt Q9Y239).
T2 sequence (whole entry): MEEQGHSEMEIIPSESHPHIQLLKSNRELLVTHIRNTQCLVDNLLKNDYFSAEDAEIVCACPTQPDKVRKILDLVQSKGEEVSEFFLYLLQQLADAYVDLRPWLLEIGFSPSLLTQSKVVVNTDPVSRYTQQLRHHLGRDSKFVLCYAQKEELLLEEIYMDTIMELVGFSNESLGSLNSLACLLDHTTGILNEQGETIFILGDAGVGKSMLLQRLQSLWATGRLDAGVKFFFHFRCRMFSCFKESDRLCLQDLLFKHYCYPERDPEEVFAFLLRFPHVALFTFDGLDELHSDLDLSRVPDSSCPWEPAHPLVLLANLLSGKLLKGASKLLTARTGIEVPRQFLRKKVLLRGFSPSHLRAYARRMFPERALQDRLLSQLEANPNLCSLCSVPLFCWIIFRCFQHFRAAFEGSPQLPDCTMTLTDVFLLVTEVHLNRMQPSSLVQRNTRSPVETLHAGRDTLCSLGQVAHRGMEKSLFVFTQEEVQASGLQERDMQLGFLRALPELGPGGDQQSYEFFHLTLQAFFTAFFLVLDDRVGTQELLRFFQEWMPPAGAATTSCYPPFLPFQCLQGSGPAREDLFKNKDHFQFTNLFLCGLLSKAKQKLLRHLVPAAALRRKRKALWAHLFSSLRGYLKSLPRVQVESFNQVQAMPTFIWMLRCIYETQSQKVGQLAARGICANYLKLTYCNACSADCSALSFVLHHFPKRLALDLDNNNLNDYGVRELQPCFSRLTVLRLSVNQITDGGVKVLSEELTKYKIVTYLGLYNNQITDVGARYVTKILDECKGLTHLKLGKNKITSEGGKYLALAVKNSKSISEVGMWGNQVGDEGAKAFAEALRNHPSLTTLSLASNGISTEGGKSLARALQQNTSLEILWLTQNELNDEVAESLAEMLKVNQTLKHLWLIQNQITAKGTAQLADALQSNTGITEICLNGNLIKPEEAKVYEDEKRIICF
As to the kind of experiment: Antagonist activity at human NOD1 expressed in HEK-blue cells assessed as inhibition of C12-iE-DAP-stimulated cell activation at 5 uM preincubated for 3 hrs followed by C12-iE-DAP addition measured after 20 hrs by SEAP reporter gene assay.

For assay [3], the target named is T2, Nucleotide-binding oligomerization domain-containing protein 1 (Homo sapiens). The experiment in a line: Antagonist activity at human NOD1 expressed in HEK-Blue cells assessed as inhibition of C12-iE-DAP-stimulated cell activation at 10 uM preincubated for 3 hrs followed by C12-iE-DAP addition measured after 20 hrs by SEAP reporter gene assay. The method, boiled down:
(§1)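 HEK-Blue hNOD1 or hNOD2 cells preincubated with compound 3 h, then stimulated 20 h with C12-iE-DAP 50 ng/mL (NOD1) or MDP 100 ng/mL (NOD2); SEAP in supernatant quantified. Primary screen at 10 μM, hits repeated in triplicate; IC50 from dose-response, mean ± SD (n = 3), only for compounds reaching ≥50% inhibition at the screening concentration.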

Assay [4] has as its target T1, Nucleotide-binding oligomerization domain-containing protein 2. The experiment in a line: Antagonist activity at human NOD2 expressed in HEK-Blue cells assessed as inhibition of MDP-stimulated cell activation at 10 uM preincubated for 3 hrs followed by MDP addition measured after 20 hrs by SEAP reporter gene assay. The method, boiled down: as §1

T1 sequence (Q9HC29 whole entry, the tested form may be a part): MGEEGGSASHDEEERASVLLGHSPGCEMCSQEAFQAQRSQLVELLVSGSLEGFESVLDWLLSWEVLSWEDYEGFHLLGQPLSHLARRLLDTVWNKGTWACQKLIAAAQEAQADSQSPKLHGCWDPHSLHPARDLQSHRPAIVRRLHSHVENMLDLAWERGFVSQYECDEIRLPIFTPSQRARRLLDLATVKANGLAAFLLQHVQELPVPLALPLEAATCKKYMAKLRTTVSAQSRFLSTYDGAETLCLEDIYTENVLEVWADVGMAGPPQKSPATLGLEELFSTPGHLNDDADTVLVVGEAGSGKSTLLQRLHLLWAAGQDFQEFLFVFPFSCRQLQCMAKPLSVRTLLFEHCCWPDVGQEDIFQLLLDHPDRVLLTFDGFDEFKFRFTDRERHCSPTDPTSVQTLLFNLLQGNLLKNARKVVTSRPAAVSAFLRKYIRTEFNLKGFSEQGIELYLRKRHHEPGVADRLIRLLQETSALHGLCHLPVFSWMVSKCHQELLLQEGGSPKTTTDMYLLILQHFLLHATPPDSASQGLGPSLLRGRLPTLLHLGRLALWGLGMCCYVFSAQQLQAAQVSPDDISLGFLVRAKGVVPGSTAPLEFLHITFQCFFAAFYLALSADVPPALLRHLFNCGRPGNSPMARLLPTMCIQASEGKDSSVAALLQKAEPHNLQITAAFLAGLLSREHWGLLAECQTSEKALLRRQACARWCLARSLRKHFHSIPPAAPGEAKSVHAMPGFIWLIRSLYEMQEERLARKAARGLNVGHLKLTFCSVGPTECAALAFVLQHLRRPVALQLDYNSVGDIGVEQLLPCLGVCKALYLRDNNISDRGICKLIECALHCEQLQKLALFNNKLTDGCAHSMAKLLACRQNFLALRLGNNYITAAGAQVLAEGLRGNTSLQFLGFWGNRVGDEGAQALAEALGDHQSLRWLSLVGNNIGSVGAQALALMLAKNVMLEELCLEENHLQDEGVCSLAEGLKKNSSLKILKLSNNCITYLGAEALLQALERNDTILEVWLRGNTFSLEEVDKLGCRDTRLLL

As a reminder, the inhibition is the relative decrease from the control value, in per cent. With `CN(C)c1cccc(Oc2cc3c(cc2NC(=O)COCc2ccccc2)NC(=O)[C@@H](CCC(=O)N2CCNCC2)NC3=O)c1`, the inhibition came to 42.2% in assay [1] and 33.4% in assay [2].
Consider `COC(=O)CC[C@@H]1NC(=O)c2cc(Oc3cccc(N(C)C)c3)c(NC(=O)COCc3ccc(F)cc3Cl)cc2NC1=O`, for which the inhibition in assay [1] was found to be 10.3%; in assay [2], 29.3%.
As to `C=CCOCC(=O)Nc1cc2c(cc1Oc1cccc(N(C)C)c1)C(=O)N[C@H](CCC(=O)OC)C(=O)N2`, the inhibition in assay [1] was 38.5%; in assay [2], 43.3%.
With `COC(=O)CC[C@H]1NC(=O)c2cc(Oc3cccc(N(C)C)c3)c(NC(=O)COCc3ccc(F)cc3Cl)cc2NC1=O`, the inhibition is 38.6% in assay [3], 12.8% in assay [1], 13.5% in assay [4] and 20.1% in assay [2].
Turning to `COC(=O)CC[C@H]1NC(=O)c2cc(Oc3cccc(N(C)C)c3)c(NC(=O)COCc3ccc(Cl)cc3Cl)cc2NC1=O`, the inhibition in assay [1] was 30.9%; in assay [2], 59.5%.
For `COC(=O)CC[C@H]1NC(=O)c2cc(Oc3cccc(N(C)C)c3)c(NC(=O)COCc3ccc(Cl)c(Cl)c3)cc2NC1=O`, the inhibition in assay [1] amounted to 45.5%; in assay [2], 36%.
For the molecule `COC(=O)CC[C@H]1NC(=O)c2cc(Oc3cc(N(C)C)ccc3Cl)c(NC(=O)COCc3ccccc3)cc2NC1=O`, the inhibition in assay [3] is 29.3%; in assay [1], 11%; in assay [4], 7.26%; in assay [2], 24.8%.
As to `COC(=O)CC[C@H]1NC(=O)c2cc(Oc3cccc(N(C)C)c3)c(NC(=O)COCc3ccsc3)cc2NC1=O`, the inhibition in assay [1] came out at 38.6%; in assay [2], 48.1%.
Regarding `CCCCCCCCCCCCCCCCNC(=O)CC[C@H]1NC(=O)c2cc(Oc3cccc(N(C)C)c3)c(NC(=O)COCc3ccccc3)cc2NC1=O`, the inhibition is 27.5% in assay [3], -4.77% in assay [1], -7.1% in assay [4] and 10.6% in assay [2].
As to `CCCNC(=O)CC[C@H]1NC(=O)c2cc(Oc3cccc(N(C)C)c3)c(NC(=O)COCc3ccc(Br)cc3)cc2NC1=O`, the inhibition turned out to be 50.5% in assay [3], 40.3% in assay [1], 31% in assay [4] and 50.2% in assay [2].
As to `COC(=O)CC[C@H]1NC(=O)c2cc(Oc3cc(N(C)C)cc(Cl)c3Cl)c(NC(=O)COCc3ccccc3)cc2NC1=O`, the inhibition is 1.4% in assay [3], 9.23% in assay [1], 6.85% in assay [4] and -5.19% in assay [2].
Take `COC(=O)CC[C@H]1NC(=O)c2cc(Oc3cccc(N(C)C)c3)c(NC(=O)COCc3ccoc3)cc2NC1=O`: the results for the inhibition in assay [1] and in assay [2] were 24.8% and 34.9%, respectively.
As to `COC(=O)CC[C@H]1NC(=O)c2cc(Oc3ccccc3)c(NC(=O)COCc3ccc(C(F)(F)F)cc3)cc2NC1=O`, the inhibition in assay [1] was 29.8%; in assay [2] it was 42.4%.
As to `O=C(O)CC[C@H]1NC(=O)c2cc(Oc3cccc4ccccc34)c(NC(=O)/C=C\c3ccc(F)cc3Cl)cc2NC1=O`, the results for the inhibition in assay [3] and in assay [4] were 3.86% and 7.76%, respectively.
`COC(=O)CC[C@H]1NC(=O)c2cc(N3CCOCC3)c(NC(=O)C3CC3)cc2NC1=O`: the inhibition in assay [3] amounted to 6.82%; in assay [4] it was 27%.
As for `COC(=O)CC[C@H]1NC(=O)c2cc(Oc3cccc(N(C)C)c3)c(NC(=O)COCc3ccccc3Cl)cc2NC1=O`, the inhibition in assay [1] is 20.9%; in assay [4] it was 23.8%; in assay [2], -5.97%.
As to `COC(=O)CC[C@H]1NC(=O)c2cc(Oc3cc(N(C)C)c(Cl)c(Cl)c3Cl)c(NC(=O)COCc3ccccc3)cc2NC1=O`, the inhibition in assay [3] came out at 11.1%; in assay [1], 11.1%; in assay [4], 17.4%; in assay [2] it was 16.2%.
As for `CCCCCCCCCCCCCCCCCCNC(=O)CC[C@H]1NC(=O)c2cc(Oc3cccc(N(C)C)c3)c(NC(=O)COCc3ccccc3)cc2NC1=O`, the inhibition in assay [3] is 18.5%; in assay [2], 12.7%.
`COC(=O)CCC1NC(=O)c2cc(Cl)ccc2N(CC2CC2)C1=O` (centres undefined): the inhibition in assay [3] was -3.06%; in assay [4], -2.7%.
Regarding `CCCCCCCCCN1C(=O)[C@@H](CCC(=O)OC)N(C)C(=O)c2ccc(Cl)cc21`, the inhibition was 31.3% in assay [3] and 34.1% in assay [4].
As to `CN(C)c1cccc(Oc2cc3c(cc2NC(=O)COCc2ccc(C(F)(F)F)cc2)NC(=O)CNC3=O)c1`, the inhibition in assay [1] stood at 31.6%; in assay [2] it was 38%.
Consider `COC(=O)CC[C@H]1NC(=O)c2cc(Oc3ccc(C)c(C)c3)c(NC(=O)C3CC3)cc2NC1=O`, for which the inhibition in assay [3] was -9.9%; in assay [4], -4.24%.
As for `COC(=O)CC[C@H]1NC(=O)c2cc(Cl)ccc2NC1=O`, the inhibition was 38% in assay [3] and 28.9% in assay [4].
Consider `COC(=O)CC[C@H]1NC(=O)c2cc(Oc3cccc(N(C)C)c3Cl)c(NC(=O)COCc3ccc(Cl)cc3)cc2NC1=O`, for which the inhibition in assay [3] turned out to be 0.08%; in assay [1], 15.7%; in assay [4], 15.7%; in assay [2], 21.9%.
With `CCCCCCCCCN1C(=O)[C@@H](CCC(=O)NCc2cccnc2)N(C)C(=O)c2ccc(Cl)cc21`, the inhibition turned out to be 54.8% in assay [3] and 30.9% in assay [4].
In the case of `CCCCCCCCCCCCNC(=O)CC[C@H]1NC(=O)c2cc(N3CCOCC3)c(NC(=O)C3CC3)cc2NC1=O`, the inhibition in assay [3] was -0.69%; in assay [4], 7.9%.
Regarding `CCCNC(=O)CC[C@H]1NC(=O)c2cc(Oc3cccc(N(C)C)c3)c(NC(=O)COCc3ccc(Cl)cc3)cc2NC1=O`, the inhibition in assay [3] was determined as 47.6%; in assay [1], 37.6%; in assay [4] it was 44.6%; in assay [2] it was 52.9%.
In the case of `COC(=O)CC[C@H]1NC(=O)c2cc(Oc3cccc(N(C)C)c3)c(NC(=O)CCCc3ccccc3)cc2NC1=O`, the inhibition in assay [1] worked out at 18%; in assay [2] it was 22.2%.
In the case of `CCCCCCCCCCCCNC(=O)CC[C@H]1NC(=O)c2cc(Oc3cccc(N(C)C)c3)c(NC(=O)COCc3ccccc3)cc2NC1=O`, the inhibition in assay [3] was 48.2%; in assay [1] it was 29.1%; in assay [4], 23.1%; in assay [2], 37.1%.
As for `CCN(CC)C(=O)CC[C@H]1NC(=O)c2cc(Cl)ccc2NC1=O`, the inhibition is -0.11% in assay [3] and 21.5% in assay [4].
For the molecule `CCCCN(CCCC)c1cc2c(cc1NC(C)=O)NC(=O)[C@@H](CCC(=O)OC)NC2=O`, the inhibition in assay [3] was -6.29%; in assay [4], -7.93%.
In the case of `COC(=O)CC[C@H]1NC(=O)c2cc(N3CCOCC3)c(NC(=O)Cc3ccccc3)cc2NC1=O`, the results for the inhibition in assay [3] and in assay [4] were 13% and 50.9%, respectively.
On to `CCCNC(=O)CC[C@@H]1NC(=O)c2cc(Oc3cccc(N(C)C)c3)c(NC(=O)COCc3ccccc3)cc2NC1=O`, for which the inhibition in assay [1] amounted to 34.5%; in assay [2], 46.1%.
For `CCCCCCCCCCN1C(=O)C(CCC(=O)OC)NC(=O)c2cc(Cl)ccc21` (centres undefined), the figures for the inhibition in assay [3] and in assay [4] were 2.54% and -2.7%, respectively.
With `CN1CCN(C(=O)CC[C@H]2NC(=O)c3cc(Oc4cccc(N(C)C)c4)c(NC(=O)COCc4ccccc4)cc3NC2=O)CC1`, the inhibition worked out at 38.8% in assay [1] and 21.7% in assay [2].

Source of the values: ChEMBL document CHEMBL4014339, “Discovery of 1,4-Benzodiazepine-2,5-dione (BZD) Derivatives as Dual Nucleotide Binding Oligomerization Domain Containing 1/2 (NOD1/NOD2) Antagonists Sensitizing Paclitaxel (PTX) To Suppress Lewis Lung Carcinoma (LLC) Growth in Vivo” (J Med Chem, 2017).
